# Publication PMC12124638 (Journal of medicinal chemistry, 2017)
# Non-standard residues stand in square brackets, D forms with d. Residues, ends and D or L forms follow the SMILES beside them. *: point of attachment. Cha = N[C@@H](CC1CCCCC1)C(=O)O; Decanoyl = CCCCCCCCCC(=O)*; Heptanoyl = CCCCCCC(=O)*; Octanoyl = CCCCCCCC(=O)*; Dab = NCC[C@H](N)C(=O)O; Hexanoyl = CCCCCC(=O)*
# What was measured:
# [1] = system: methicillin-resistant S. aureus strain LAC; assay: Catheter-associated biofilm in vitro; type: cell-based, Staphylococcus aureus; conditions: for reduction of viable biofilm-associated S. aureus cells: established catheter biofilm, n=6 catheters
# P. aeruginosa ATCC 27853 [2] = assay: Time-kill assay; type: cell-based, Pseudomonas aeruginosa
# Summary of the method: (§1)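 Time-kill is run with test compound at 8, 16 and 32 μg/mL. Surviving cells are counted by plating on TSA at 0, 2, 4, 6 and 24 h. Three independent experiments are run, one replicate each. Results are given as mean ± standard deviation, and final-timepoint counts are compared by ANOVA with Tukey HSD.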
# S. aureus ATCC 29213 [3] = assay: Time-kill assay; type: cell-based, Staphylococcus aureus; conditions: for reduction of viable S. aureus cells: after 4 h
# Summary of the method: as §1
# [4] = system: Escherichia coli ATCC 25922; assay: MIC in 95% human serum; type: cell-based; conditions: against both E. coli and S. aureus; 95% human serum versus TSB
# P. aeruginosa ATCC 27853 [5] = assay: Catheter-associated biofilm in vitro; type: cell-based, Pseudomonas aeruginosa; conditions: 40× MIC (40 μg/ml), 72 h exposure, n=6
# P. aeruginosa ATCC 27853 [6] = assay: Impact of purified lipopolysaccharide; type: cell-based, Pseudomonas aeruginosa; conditions: LPS from E. coli O111:B4 at 100 μg/ml; analogue 17 at 16 μg/mL; 37°C, 60 min
# Summary of the method: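 Cells are diluted in TSB to about 10^6 CFU/mL. E. coli O111:B4 LPS (final 10, 25, 50 or 100 μg/mL) is added, then test compound at final 16 μg/mL. Incubation is 60 min at 37 °C with shaking at 200 rpm. Survivors are counted on TSA. Three independent experiments are run, one replicate each. Counts are analysed by ANOVA and Tukey HSD.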
# P. aeruginosa ATCC 27853 [7] = assay: Cytoplasmic membrane integrity assay, DiSC3; type: cell-based, Pseudomonas aeruginosa; conditions: increase of DiSC3(5) fluorescence; tested 8–64 μg/mL; buffer with 0.2 mM EDTA
# S. aureus ATCC 29213 [8] = assay: Cytoplasmic membrane integrity assay, DiSC3; type: cell-based, Staphylococcus aureus; conditions: increase of DiSC3(5) fluorescence; tested 8–64 μg/mL
# P. aeruginosa ATCC 27853 [9] = assay: Potassium ion release assay, PBFI probe; type: cell-based, Pseudomonas aeruginosa; conditions: PBFI fluorescence; tested 8–64 μg/mL
# S. aureus ATCC 29213 [10] = assay: Potassium ion release assay, PBFI probe; type: cell-based, Staphylococcus aureus; conditions: PBFI fluorescence; tested 8–64 μg/mL
# [11] = system: Acinetobacter baumannii ATCC 19606; assay: Sensitization to antibiotics, checkerboard MIC; type: cell-based; conditions: for Sensitization factor, rifampicin, Acinetobacter baumannii ATCC 19606: ratio of the MIC in the absence of paenipeptins to that in the presence of 4 μg/mL
# [12] = system: Klebsiella pneumoniae ATCC 13883; assay: Sensitization to antibiotics, checkerboard MIC; type: cell-based; conditions: for Sensitization factor, rifampicin, Klebsiella pneumoniae ATCC 13883: ratio of the MIC in the absence of paenipeptins to that in the presence of 4 μg/mL; for Sensitization factor, clarithromycin, Klebsiella pneumoniae ATCC 13883: MIC without / with 4 μg/mL paenipeptin
# [13] = system: methicillin-resistant S. aureus ATCC 43300
# E. coli UAMS-ECPR1 = assay: MIC, polymyxin-resistant strain; type: cell-based, Escherichia coli; conditions: polymyxin-resistant derivative of E. coli ATCC 25922
# E. coli UAMS-ECPR2 = type: cell-based, Escherichia coli; conditions: polymyxin-resistant derivative of E. coli ATCC 25922
# [14] = system: Klebsiella pneumoniae AR 0109; assay: MIC, polymyxin-resistant strain; type: cell-based; conditions: FDA-CDC Antibiotic-Resistance Bank
# K. pneumoniae UAMS-KPPR1 = assay: MIC, polymyxin-resistant strain; type: cell-based, Klebsiella pneumoniae; conditions: polymyxin-resistant derivative of K. pneumoniae ATCC 13883
# K. pneumoniae UAMS-KPPR3 = assay: MIC, polymyxin-resistant strain; type: cell-based, Klebsiella pneumoniae; conditions: polymyxin-resistant derivative of K. pneumoniae ATCC 13883
# Gram-negative bacteria = conditions: cited from earlier work
# P. aeruginosa ATCC 27853 [15] = system: P. aeruginosa ATCC 27853
# [16] = cited from earlier work
# [17] = MIC without / with 4 μg/mL paenipeptin
molecule,measurement,setting,value
CCCCCCCCCC(=O)N[C@@H](CCN)C(=O)N[C@H](C(=O)N[C@@H](CCN)C(=O)N[C@H](Cc1ccccc1)C(=O)N[C@@H](CC(C)C)C(=O)N[C@@H](CCN)C(=O)N[C@@H](C(=O)N[C@@H](CC(C)C)C(=O)N[C@@H](CO)C(N)=O)C(C)C)[C@@H](C)CC [Analogue 12] (Decanoyl-[Dab]I[Dab][dF]L[Dab][dV]LS-NH2),activity in the context of an established catheter-associated biofilm,[1]; data not shown,no activity
CC(C)C[C@H](NC(=O)[C@@H](Cc1ccccc1)NC(=O)[C@H](CCN)NC(=O)[C@H](Cc1ccccc1)NC(=O)[C@H](CCN)NC(=O)[C@@H](N)CC1CCCCC1)C(=O)N[C@@H](CCN)C(=O)N[C@H](CC(C)C)C(=O)N[C@@H](Cc1ccccc1)C(=O)N[C@@H](CO)C(N)=O [Analogue 17] (H-[Cha][Dab]F[Dab][dF]L[Dab][dL]FS-NH2),reduction of viable P. aeruginosa cells,"P. aeruginosa ATCC 27853 [2]; 8 μg/ml, 2 h",2.2 log
same,viable P. aeruginosa cells at 24 h,"P. aeruginosa ATCC 27853 [2]; 8 μg/ml, 24 h",significant bacterial regrowth
same,reduction of viable P. aeruginosa cells,"P. aeruginosa ATCC 27853 [2]; 16 μg/ml, within 2 h",3.7 logs
same,viable P. aeruginosa cells after 24 h exposure,"P. aeruginosa ATCC 27853 [2]; 32 μg/ml or 16 μg/ml, 24 h",no viable cells were detected
same,reduction of viable P. aeruginosa cells,"P. aeruginosa ATCC 27853 [2]; 32 μg/ml, within 2 h",5.1 logs
same,viable S. aureus cells on exposure,S. aureus ATCC 29213 [3]; 8 μg/ml,Regrowth
same,reduction of viable S. aureus cells,S. aureus ATCC 29213 [3]; 16 μg/ml,3.1 logs
same,reduction of viable S. aureus cells,S. aureus ATCC 29213 [3]; 32 μg/ml,5.4 logs
same,increase in MIC in the presence of human serum,[4],8 to 16 fold
same,reduction in activity in the presence of human serum,[4],88–94%
same,reduction of viable biofilm-associated S. aureus cells,"[1]; 40 μg/mL (5 × MIC), 72 h exposure",3 log
same,reduction of viable biofilm-associated S. aureus cells,"[1]; 160 μg/mL (20 × MIC), 72 h exposure",5 log
same,catheters completely cleared of viable bacteria,"[1]; 20 times the MIC of each antibiotic, six catheters, 72 h exposure",50%
same,reduction in the number of viable P. aeruginosa cells in an established biofilm,P. aeruginosa ATCC 27853 [5],2.6 log
same,impact of purified LPS on bactericidal activity,P. aeruginosa ATCC 27853 [6],neutralized the bactericidal activity
same,concentration that depolarized the membrane potential,P. aeruginosa ATCC 27853 [7],≥ 16 µg/mL
same,concentration that depolarized the membrane potential,S. aureus ATCC 29213 [8],≥ 16 µg/mL
same,concentration that significantly released intracellular potassium ions,P. aeruginosa ATCC 27853 [9],32 to 64 µg/mL
same,concentration that significantly released intracellular potassium ions,S. aureus ATCC 29213 [10],32 to 64 µg/mL
CCCCCCC(=O)N[C@@H](CCN)C(=O)N[C@H](C(=O)N[C@@H](CCN)C(=O)N[C@H](Cc1ccccc1)C(=O)N[C@@H](CC(C)C)C(=O)N[C@@H](CCN)C(=O)N[C@@H](C(=O)N[C@@H](CC(C)C)C(=O)N[C@@H](CO)C(N)=O)C(C)C)C(C)C [Analogue 2] (Heptanoyl-[Dab]V[Dab][dF]L[Dab][dV]LS-NH2),"Sensitization factor, rifampicin, Acinetobacter baumannii ATCC 19606",[11],256–512
same,"Sensitization factor, rifampicin, Klebsiella pneumoniae ATCC 13883",[12],"4,096"
CCCCCCCCCC(=O)N[C@@H](CCN)C(=O)N[C@H](C(=O)N[C@H](C(=O)N[C@H](CC(C)C)C(=O)N[C@@H](CC(C)C)C(=O)N[C@@H](CCN)C(=O)N[C@@H](C(=O)N[C@@H](CC(C)C)C(=O)N[C@@H](CO)C(N)=O)C(C)C)[C@@H](C)O)[C@@H](C)CC [Analogue 13] (Decanoyl-[Dab]IT[dL]L[Dab][dV]LS-NH2),"synergism with rifampicin, in words",[11]; against Acinetobacter and Klebsiella,did not show synergism
same,"MIC, A. baumannii ATCC 19606",A. baumannii ATCC 19606,>32 mg/L
same,"MIC, S. aureus ATCC 43300",[13],>32 mg/L
CCCCCC(=O)N[C@@H](CCN)C(=O)N[C@H](C(=O)N[C@@H](CCN)C(=O)N[C@H](Cc1ccccc1)C(=O)N[C@@H](CC(C)C)C(=O)N[C@@H](CCN)C(=O)N[C@@H](C(=O)N[C@@H](CC(C)C)C(=O)N[C@@H](CO)C(N)=O)C(C)C)[C@@H](C)CC [Analogue 1] (Hexanoyl-[Dab]I[Dab][dF]L[Dab][dV]LS-NH2),"Sensitization factor, rifampicin, Acinetobacter baumannii ATCC 19606",[11],"4,096–8,192"
same,"Sensitization factor, rifampicin, Klebsiella pneumoniae ATCC 13883",[12],"8,192"
CCCCCCCC(=O)N[C@@H](CCN)C(=O)N[C@H](C(=O)N[C@@H](CCN)C(=O)N[C@H](Cc1ccccc1)C(=O)N[C@@H](CC(C)C)C(=O)N[C@@H](CCN)C(=O)N[C@@H](C(=O)N[C@@H](CC(C)C)C(=O)N[C@@H](CCN)C(N)=O)C(C)C)[C@@H](C)CC [Analogue 9] (Octanoyl-[Dab]I[Dab][dF]L[Dab][dV]L[Dab]-NH2),"Sensitization factor, clarithromycin, Acinetobacter baumannii ATCC 19606",[11]; [17],"4,096–8,192"
same,"Sensitization factor, erythromycin, Acinetobacter baumannii ATCC 19606",[11]; [17],128–256
same,"Sensitization factor, vancomycin, Acinetobacter baumannii ATCC 19606",[11]; [17],64–128
same,"Sensitization factor, rifampicin, Acinetobacter baumannii ATCC 19606",[11],"8,192"
same,"Sensitization factor, clarithromycin, Klebsiella pneumoniae ATCC 13883",[12],"2,048"
same,"Sensitization factor, rifampicin, Klebsiella pneumoniae ATCC 13883",[12],"≥8,192"
Polymyxin B,"MIC, E. coli UAMS-ECPR1",E. coli UAMS-ECPR1,32 mg/L
same,"MIC, E. coli UAMS-ECPR2",E. coli UAMS-ECPR2,32 mg/L
same,"MIC, Klebsiella pneumoniae AR 0109",[14],16 to 32 mg/L
same,"MIC, K. pneumoniae UAMS-KPPR1",K. pneumoniae UAMS-KPPR1,>32 mg/L
same,"MIC, K. pneumoniae UAMS-KPPR3",K. pneumoniae UAMS-KPPR3,>32 mg/L
"CO[C@H]1/C=C/O[C@@]2(C)Oc3c(C)c(O)c4c(O)c(c(/C=N/N5CCN(C)CC5)c(O)c4c3C2=O)NC(=O)/C(C)=C\C=C\[C@H](C)[C@H](O)[C@@H](C)[C@@H](O)[C@@H](C)[C@H](OC(C)=O)[C@@H]1C [rifampicin, reference compound]",MIC,"[11]; Acinetobacter baumannii, ATCC19606, read-out: MIC of rifampicin alone, in μM",19.4 µM
same,MIC of rifampicin against Gram-negative bacteria without C10X,Gram-negative bacteria,8 to 32 mg/L
CCCCCCCC(=O)N[C@@H](CCN)C(=O)N[C@@H](CCN)C(=O)N[C@@H](CCN)C(=O)N[C@H](Cc1ccccc1)C(=O)N[C@@H](CC(C)C)C(=O)N[C@@H](CCN)C(=O)N[C@@H](C(=O)N[C@@H](CC(C)C)C(=O)N[C@@H](CCN)C(N)=O)C(C)C [Analogue 10] (Octanoyl-[Dab][Dab][Dab][dF]L[Dab][dV]L[Dab]-NH2),"Sensitization factor, rifampicin, Acinetobacter baumannii ATCC 19606",[11],256–512
same,"MIC, A. baumannii ATCC 19606",A. baumannii ATCC 19606,>32 mg/L
same,"MIC, P. aeruginosa ATCC 27853",P. aeruginosa ATCC 27853 [15],16 to 32 mg/L
same,"MIC, S. aureus ATCC 43300",[13],>32 mg/L
CC[C@H](C)[C@H](NC(=O)[C@H](CCN)NC(=O)[C@@H](N)CC1CCCCC1)C(=O)N[C@@H](CCN)C(=O)N[C@H](Cc1ccccc1)C(=O)N[C@@H](CC(C)C)C(=O)N[C@@H](CCN)C(=O)N[C@@H](C(=O)N[C@@H](CC(C)C)C(=O)N[C@@H](CO)C(N)=O)C(C)C [Analogue 16] (H-[Cha][Dab]I[Dab][dF]L[Dab][dV]LS-NH2),"Sensitization factor, ampicillin, Acinetobacter baumannii ATCC 19606",[11]; [17],2–4
same,"Sensitization factor, clarithromycin, Acinetobacter baumannii ATCC 19606",[11]; [17],"2,048"
same,"Sensitization factor, vancomycin, Acinetobacter baumannii ATCC 19606",[11]; [17],32–64
same,"Sensitization factor, rifampicin, Acinetobacter baumannii ATCC 19606",[11],"4,096"
same,"Sensitization factor, clarithromycin, Klebsiella pneumoniae ATCC 13883",[12],"2,048–4,096"
same,"Sensitization factor, rifampicin, Klebsiella pneumoniae ATCC 13883",[12],"≥8,192"
CCCCCCCCCC(=O)N[C@@H](Cc1c[nH]c2ccccc12)C(=O)N[C@H](CC(N)=O)C(=O)N[C@@H](CC(=O)O)C(=O)N[C@@H]1C(=O)NCC(=O)N[C@@H](CCCN)C(=O)N[C@@H](CC(=O)O)C(=O)N[C@H](C)C(=O)N[C@@H](CC(=O)O)C(=O)NCC(=O)N[C@H](CO)C(=O)N[C@@H]([C@H](C)CC(=O)O)C(=O)N[C@@H](CC(=O)c2ccccc2N)C(=O)O[C@@H]1C [daptomycin],bound to plasma proteins,[16],94%
